Our source for the Activity values is ChEMBL document CHEMBL1153617, “Synthesis of new acridines and hydrazones derived from cyclic beta-diketone for cytotoxic and antiviral evaluation” (2009).

Molecules are shown by their SMILES.

Set-up in all cases: scale not given: the % may be the effect or the level left
In assay [1] the test system is Hepatovirus A. In words: Antiviral activity against HAV MBB in human HepG2 cells assessed as reduction in viral titer at 10 ug/ml by plaque reduction assay. Format: functional, Human hepatitis A virus Hu/Northern Africa/MBB/1978. Summed up: (§1)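 HAV pre-mixed with compound (10 or 20 µg/10⁵ cells; virus at 10⁴ PFU/ml final), held overnight at 4 °C. Mixture inoculated onto HepG2 monolayers grown 2 days at 37 °C, then 1 h contact. Overlay of MEM with 1% agarose, incubated at 37 °C until plaques formed. Formalin-fixed, crystal violet-stained. Plaques counted; % reduction calculated against untreated virus control.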
(In general: Plaques are areas of infected cells; plaque reduction assays count them against a control.)

In assay [2] the test system is Hepatovirus A. In words: Antiviral activity against HAV MBB in human HepG2 cells assessed as reduction in viral titer at 20 ug/ml by plaque reduction assay. In kind it is functional, Human hepatitis A virus Hu/Northern Africa/MBB/1978. The essentials: as §1
In another assay the test system is HepG2. The assay is described as follows: Cytotoxicity against human HepG2 cells assessed as reduction in cell growth at 10 umol/ml after 24 hrs by MTT assay relative to control. Format: functional. Summed up:
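HepG2 grown in RPMI-1640 with 10% FCS. Cells taken at ~80% confluence, seeded 3×10³/well, incubated overnight at 37 °C, 5% CO₂. Compound exposure 24 h. Then PBS wash and MTT (0.5 mg/ml) for 4 h. Crystals dissolved in DMSO, OD read at 570 nm (reference 690 nm). Reported as % reduction in cell growth versus untreated control.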
In general terms: Tetrazolium assays rely on reduction of a dye to a coloured formazan, in cell work by metabolically active cells.

For `CC1(C)CC(=O)C=C(NCc2nnc(Nc3ccccc3)s2)C1`, the Activity with Hepatovirus A [1] came out at 45.2%; in the assay on Hepatovirus A [2] it was 49%.
`CC1(C)CC(=O)C=C(NCC(=O)N/N=C\c2ccc(O)cc2)C1`: the Activity in the assay with HepG2 is reported as 40.32%; in the assay on Hepatovirus A [1], 9.4%; in the assay on Hepatovirus A [2] it was 15%.
Taken in the same sequence, the figures for `CC1(C)CC(=O)C=C(NCC(=O)N/N=C\c2ccc(Br)cc2)C1` were 40.06%, 43.3% and 27.3%.
With `COc1ccc(/C=N\NC(=O)CNC2=CC(=O)CC(C)(C)C2)cc1`, the results for the Activity in the assay on HepG2, with Hepatovirus A [1] and in the assay with Hepatovirus A [2] were 16.99%, 24.5% and 36.2%, respectively.
Take `CC1(C)CC(=O)C=C(NCC(=O)NNC(=S)Nc2ccccc2)C1`: the Activity was 54.84% with HepG2, 18.8% in the assay on Hepatovirus A [1] and 39.6% with Hepatovirus A [2].
Regarding `CCOC(=O)CN1C2=C(C(=O)CC(C)(C)C2)C(c2ccc(O)cc2)C2=C1CC(C)(C)CC2=O`, the Activity is 54.7% in the assay on HepG2, 30.1% with Hepatovirus A [1] and 48.1% in the assay on Hepatovirus A [2].
Consider `CCOC(=O)CN1C2=C(C(=O)CC(C)(C)C2)C(c2ccc(OC)cc2)C2=C1CC(C)(C)CC2=O`, for which the Activity was found to be 37.99% with HepG2, 24.5% with Hepatovirus A [1] and 45.2% in the assay with Hepatovirus A [2].
As to `CC1(C)CC(=O)C=C(NCC(=O)NN)C1`, the Activity in the assay with HepG2 was 57.4%; in the assay on Hepatovirus A [1], 33.9%; in the assay with Hepatovirus A [2], 34.9%.
As for `CCOC(=O)CNC1=CC(=O)CC(C)(C)C1`, the figures for the Activity with HepG2, in the assay on Hepatovirus A [1] and with Hepatovirus A [2] were 50%, 5.6% and 15%, respectively.
As to `CC1(C)CC(=O)C=C(NCC(=O)N/N=C\c2ccc(Cl)cc2)C1`, the Activity is listed as 57.5% in the assay on Hepatovirus A [1] and 60.3% in the assay on Hepatovirus A [2].
Turning to `CC1(C)CC(=O)C=C(NCC(=O)NNC(=O)NCCCl)C1`, the Activity was 58.29% in the assay on HepG2, 42.4% in the assay with Hepatovirus A [1] and 40.5% in the assay on Hepatovirus A [2].
For `CCOC(=O)CN1C2=C(C(=O)CC(C)(C)C2)C(c2ccc(Cl)cc2)C2=C1CC(C)(C)CC2=O` the same measures were 54.14%, 30.1% and 47.1%.
Taken in the same sequence, the figures for `CCOC(=O)CN1C2=C(C(=O)CC(C)(C)C2)C(c2ccccc2)C2=C1CC(C)(C)CC2=O` were 3.32%, 37.7% and 60.3%.
Taken in the same sequence, the figures for `CCOC(=O)CN1C2=C(C(=O)CC(C)(C)C2)C(c2ccc(Br)cc2)C2=C1CC(C)(C)CC2=O` were 49.17%, 47.1% and 52.8%.
As for `CC1(C)CC(=O)C=C(NCc2nnc(S)n2-c2ccccc2)C1`, the Activity amounted to 35.64% with HepG2, 28.3% in the assay with Hepatovirus A [1] and 30.1% in the assay on Hepatovirus A [2].
`CC1(C)CC(=O)C=C(NCC(=O)N/N=C\c2ccc([N+](=O)[O-])cc2)C1`: the Activity is recorded as 39.6% in the assay on Hepatovirus A [1] and 43.3% with Hepatovirus A [2].
For `CC1(C)CC(=O)C=C(NCC(=O)N/N=C\c2ccccc2)C1` the same measures were 56.6% and 58.4%.
For the molecule `NC12CC3CC(CC(C3)C1)C2` [AMANTADINE], the Activity with Hepatovirus A [1] stood at 30.1%; in the assay on Hepatovirus A [2] it was 45.2%.
